Source: PubChem (several laboratories)
Rows were chosen to be rich in hits. Some 1.1% of all compounds tested hit in one or more screens of this group.
FXIIa inh 1536 – human FXIIa protease inhibitors, primary screen, biochemical, 1536-well. Coagulation factor XII (Homo sapiens), P00748. purified FXIIa, Boc-QGR-AMC fluorogenic substrate, 2 h. inhibition, % at 5 µM. 220,000 tested, 0.3% active; in the data active means inhibition above about 40%;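 further: 0% = enzyme with no compound and 100% = blank without enzyme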
Target sequence (P00748 20-372 limits assumed): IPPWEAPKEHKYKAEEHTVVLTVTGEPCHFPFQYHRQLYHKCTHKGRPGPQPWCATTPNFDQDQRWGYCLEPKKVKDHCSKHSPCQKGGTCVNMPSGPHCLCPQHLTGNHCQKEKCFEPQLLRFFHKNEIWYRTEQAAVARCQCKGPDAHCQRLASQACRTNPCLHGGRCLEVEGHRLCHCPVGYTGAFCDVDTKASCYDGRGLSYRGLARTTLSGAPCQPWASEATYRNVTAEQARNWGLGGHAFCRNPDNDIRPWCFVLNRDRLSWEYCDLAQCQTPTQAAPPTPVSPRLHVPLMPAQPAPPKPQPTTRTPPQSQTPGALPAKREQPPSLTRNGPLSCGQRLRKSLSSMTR
Target sequence (P00748 373-615 limits assumed): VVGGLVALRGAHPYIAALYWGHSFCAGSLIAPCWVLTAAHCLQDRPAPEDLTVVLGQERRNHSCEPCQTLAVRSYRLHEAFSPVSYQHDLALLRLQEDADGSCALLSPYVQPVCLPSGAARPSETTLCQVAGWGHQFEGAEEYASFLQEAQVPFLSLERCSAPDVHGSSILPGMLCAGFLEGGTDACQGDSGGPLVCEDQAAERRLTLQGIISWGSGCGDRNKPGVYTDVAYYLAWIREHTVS
Biofilm kill mix – clotrimazole potentiators killing C. albicans biofilm, primary screen, 4-compound mixtures. AID 1242, 2008. 120,000 tested, 0.02% active. C. albicans biofilm persisters + clotrimazole, fluorescence viability; primary screen in compound mixtures of four per well. inhibition, % at 7.6 µM;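 active means inhibition above 30.3% in the primary screen of four-compound pools, then above 30% when the compound was retested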;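 further: compounds exposed to preformed 24 h biofilms for 48 h; 0% = untreated biofilm control and 100% = clotrimazole plus chlorhexidine kill blank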
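System: C. albicans CAF4-2 wild-type biofilms; Medium: RPMI/MOPS medium, pH 7.0; Reagent: Clotrimazole, 50 µg/mL; Times: biofilm formation 24 h, compound exposure 48 h, 37 °C; Detection: 2-h Alamar Blue fluorescence, 535/590 nm excitation/emission; Evaluation: percent inhibition of biofilm viability.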
Lipid droplet – inhibitors of hepatocyte lipid droplet formation, primary screen, imaging, high-throughput imaging, BODIPY stain | AML12 mouse hepatocytes, oleate lipid droplets | inhibition, % at 6.5 µM | 240,000 tested, 0.4% active | AID 1656, 2009;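 active means lipid droplet intensity inhibited by at least 50%, with more than 500 cells counted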
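System: AML12 hepatocytes (mouse). Probe or stimulus: oleic acid at 100 µM to induce lipid droplet formation. Times: overnight treatment with compound plus oleate. Detection: Image-based BODIPY and DAPI two-channel analysis. Evaluation: percent inhibition of filter-corrected integrated lipid droplet intensity per well.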
thrombin 1536 – human alpha-thrombin inhibitors, primary screen, counter-screen for coagulation protease inhibitor project, biochemical, 1536-well, fluorogenic AMC substrate | Prothrombin (Homo sapiens), P00734 | Boc-VPR-AMC fluorogenic substrate cleavage | inhibition, % at 5 µM | 220,000 tested, 0.26% active | AID 1046, 2008;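 active means inhibition at or above 40%; inactive means inhibition below 40%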;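 further: 0% = enzyme with no compound and 100% = wells without enzyme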
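Material: human alpha-thrombin protein; Also added: Boc-VPR-AMC substrate, 15 µM final; Timing: enzyme reaction carried out at room temperature; Signal: fluorescence, ex 355 nm, em 460 nm; Measure: % inhibition of thrombin; Controls: enzyme without compound as high, wells lacking enzyme as low.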
KLK5 inh – human KLK5 protease inhibitors, primary screen, biochemical, 1536-well. recombinant hK5, fluorogenic AMC substrate cleavage. 210,000 tested, 0.59% active. inhibition, % at 5 µM. Kallikrein-5 (Homo sapiens), Q9Y337;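 active means inhibition of 40% or more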;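 further: 0% = enzyme controls without compound and 100% = no-enzyme blanks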
FXIa inh 1536 – human FXIa protease inhibitors, primary screen, biochemical, 1536-well | AID 798, 2007 | purified FXIa, Boc-Glu-Ala-Arg-AMC fluorogenic substrate | inhibition, % at 5 µM | Coagulation factor XI (Homo sapiens), P03951 | 220,000 tested, 0.14% active;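 active means inhibition of at least 40%; inactive means inhibition below 40%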;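 further: fluorescence of freed AMC excited at 355 nm; 0% = enzyme without compound and 100% = no enzyme blank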
Lipid drop inh – hepatocyte lipid droplet accumulation inhibitors, confirmation, imaging, AML12 mouse hepatocytes, single concentration, high-content | shares compounds with Lipid droplet | AID 463183, 2010 | BODIPY lipid droplet imaging; droplets induced with 100 µM oleic acid | 870 tested, 65% active | inhibition, % at 5.2 µM;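 active means inhibition of lipid droplet metric at least 50%, with more than 300 cells in each of four replicates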;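 further: plate controls were DMSO with oleic acid for no effect and 5 µM Triacsin-C for full effect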
AML12 tox img – AML12 hepatocyte cytotoxicity, counter-screen for hepatic lipid droplet formation project, imaging, DAPI nuclear morphology imaging | shares compounds with Lipid droplet | AML12 mouse hepatocytes; stronger effect = higher value; cells fed 100 µM oleate overnight | z-score at 5 µM | 870 tested, 3% active; in the data active means z-score above about 6.3;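 further: compound exposure lasted overnight at 37 °C before fixation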
AML12 tox ATP – AML12 hepatocyte cytotoxicity, confirmation, cytotoxicity control for hepatic lipid droplet formation project, cell-based, single concentration | shares compounds with Lipid droplet | AML12 mouse hepatocyte viability, ATP luminescence; cells loaded with 100 µM oleic acid | cytotoxicity, % at 50 µM | 530 tested, under 10 active;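 active means cytotoxicity above 50% in each of four replicates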;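 further: compound exposure lasted overnight at 37 °C before the ATP read; 0% = DMSO-treated cells and 100% = wells with no cells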
* = called active by the depositor; / = no result given.

SMILES	FXIIa inh 1536	Biofilm kill mix	Lipid droplet	thrombin 1536	KLK5 inh	FXIa inh 1536	Lipid drop inh	AML12 tox img	AML12 tox ATP
O=C(O)C(Cc1c[nH]c2ccccc12)NS(=O)(=O)c1ccc(Cl)c(C(F)(F)F)c1 (stereo not drawn)	/	/	-0.2	/	/	/	/	/	/
O=C1COc2ccc(N3C(=O)C=CC3=O)cc2N1	6.1	-1.8	40.1	0.1	-1.3	-1.2	/	/	/
COc1ccc(-c2cc(C(F)(F)F)nc(SCCC(=O)NCc3ccccc3)n2)cc1	15.7	/	61.7*	2.1	2.4	3.3	-5.6	0.129	/
CCOC(=O)[C@@H]1[C@H]2COc3ccc(Br)cc3[C@@H]2N2C(=O)N(c3ccc(C(F)(F)F)cc3)C(=O)[C@@]12C	/	/	52.5*	/	/	/	76.2*	-0.138	4.5
COc1cc(NC(=O)c2ccco2)c(OC)cc1NC(=O)CCC(=O)Nc1cc(C)cc(C)c1	6.5	/	96.7*	-5.7	-23.1	-11.2	106.8*	-0.155	56.3*
CCOc1ccc(CC(=O)Nc2ccc(NC(=O)c3ccco3)cc2)cc1OCC	-0.7	13.5	56.9*	-1.6	-13.8	-9.5	98.2*	-0.0861	9.4
CCn1c(C(C)NC(=O)c2cccs2)nc2ccccc21 (stereo not drawn)	6.5	/	-0.8	-6.5	-6.4	-6.3	/	/	/
CCOc1ccc(CCNC(=O)c2ccc3ccccc3n2)cc1OCC	/	/	77.5*	/	/	/	107.1*	-0.78	22.5
O=C(CCNC(=O)C1CCN(S(=O)(=O)c2ccccc2)CC1)NCc1ccc(Cl)cc1Cl	/	/	55.8*	/	/	/	75.1*	-0.396	12.4
CC1CC(C)CN(C(=O)c2ccc3c(c2NCCO)C(=O)c2ccccc2C3=O)C1 (stereo not drawn)	1.9	/	91.4*	2.7	-8.0	5.8	114.7*	-0.984	37.3
CCOC(=O)CNC(=O)Cn1cnc2c(nnn2-c2ccccc2)c1=O	/	/	7.1	/	/	/	/	/	/
CCOc1ccc(CCNC(=O)c2nccnc2C(=O)O)cc1OCC	/	/	3.9	/	/	/	/	/	/
C/C=C(/C)C(=O)O[C@@H]1[C@H](OC(=O)C=C(C)C)c2c(ccc3ccc(=O)oc23)OC1(C)C	9.2	28.9	53.7*	-3.9	-10.8	-1.3	-31.6	-0.539	/
O=C(NCc1cccs1)C1CCCN(C(=O)Nc2ccccc2)C1 (stereo not drawn)	/	/	-9.2	/	/	/	/	/	/
CCCOc1ccc(C(=O)CCN2CCN(C(=O)OCC)CC2)cc1	-2.1	16.8	-9.9	-4.1	-22.7	-9.8	/	/	/
Cc1ccc(CNc2nc(C)nc3sc4c(c23)CCC4)cc1	17.8	/	/	0.1	5.6	5.5	/	/	/
COc1ccc(-c2nc(N)n(C(=O)c3cccs3)n2)cc1	8.5	5.0	13.6	-12.3	1.6	-1.0	/	/	/
CC(C)C1=CC2=CCC3C(C)(C(=O)O)CCCC3(C)C2CC1 (stereo not drawn) (tested in a mixture with another compound)	/	/	1.9	/	/	/	/	/	/
CCOc1ccc(CCNC(=O)Nc2cccc(OC)c2)cc1OCC	/	/	125.4*	/	/	/	109.6*	-0.61	9.0
Cc1cccc(NC(=O)Cn2cc(C(=O)C3CC3)c3ccccc32)c1	/	/	51.0*	/	/	/	93.3*	-0.11	19.8
COc1ccc(-c2nn3c(COc4ccccc4)nnc3s2)cc1OC	10.3	/	/	-6.1	-8.2	-12.7	/	/	/
Cc1nc2c3ccccc3nc(NNC(=O)CCC(=O)NC(C)C)n2n1	8.3	16.4	-7.1	0.0	-14.7	6.7	/	/	/
Cc1nc(Nc2ccc(O)cc2)c2c3c(sc2n1)CCCC3	5.4	32.4	60.3*	-1.9	-2.1	7.1	75.2*	-0.144	/
COc1ccc(CC(=O)Oc2ccc(C)cc2Br)cc1OC	/	/	0.3	/	/	/	/	/	/
Cc1cc(NC(=O)C(=O)c2cn(C)c3ccccc23)no1	8.0	14.5	8.7	-6.9	4.7	-3.5	/	/	/
SMILES	FXIIa inh 1536	Biofilm kill mix	Lipid droplet	thrombin 1536	KLK5 inh	FXIa inh 1536	Lipid drop inh	AML12 tox img	AML12 tox ATP
O=C(CCNC(=O)C1CCN(S(=O)(=O)c2ccc(F)cc2)CC1)NCc1ccccc1Cl	/	/	50.6*	/	/	/	21.8	-0.597	/
CC12CCC(C(=O)N3CCC(Cc4ccccc4)CC3)(C(=O)C1=O)C2(C)C (stereo not drawn)	2.5	-6.6	2.9	0.2	-6.8	6.6	/	/	/
CCOc1ccc(CCNC(=O)c2c(C)nn(-c3ccccc3)c2Cl)cc1OCC	/	/	51.8*	/	/	/	71.6*	-0.468	8.5
CC(C)CN1CCN(C(=O)CCc2nnc(Cc3c[nH]c4ccccc34)o2)[C@@H](C)C1=O	/	/	-1.2	/	/	/	/	/	/
CC(=O)c1ccc(N2CCN(C(=O)/C=C/c3ccc(S(=O)(=O)N4CCOCC4)cc3)CC2)cc1	/	14.6	6.8	-5.7	-1.9	-4.6	/	/	/
O=C(C1CCC(CNS(=O)(=O)c2ccccc2)CC1)N1CCCCC1 (stereo not drawn)	/	/	-0.7	/	/	/	/	/	/
CCOc1ccc(CCNC(=O)C2(c3ccccc3)CC2)cc1OCC	/	/	56.4*	/	/	/	82.7*	-0.355	13.4
COc1ccc(NC(=O)CCl)cn1	10.6	15.1	26.4	1.4	2.2	2.2	/	/	/
Cc1ccc(C(=O)CC2(O)C(=O)N(CCc3ccccc3)c3ccc(Br)cc32)o1 (stereo not drawn)	9.6	/	53.4*	6.6	-21.3	1.2	82.8*	-0.621	4.3
N#CC(c1ccc(Cl)cc1)c1ccc2c(C(F)(F)F)cc(C(F)(F)F)nc2n1 (stereo not drawn)	9.8	/	59.1*	-4.2	1.0	-0.6	-68.5	6.24*	/
Cc1[nH]c(=O)[nH]c(=O)c1/C=N/NC(=O)[C@@H](NC(=O)OC(C)(C)C)C(C)C	1.7	/	/	-2.3	-44.8	-4.0	/	/	/
O=C(N=C1SC2CS(=O)(=O)CC2N1c1ccc(Br)cc1)C1CCCO1 (stereo not drawn)	/	/	7.4	/	/	/	/	/	/
C#CCOCCOCCOCCNc1nc(N2CCN(C(=O)[C@H]([C@@H](C)CC)n3cc([C@@H](N)CO)nn3)CC2)nc(N2CCN(C(=O)[C@H](Cc3cc4ccccc4[nH]3)n3cc([C@@H](N)Cc4ccc(O)cc4)nn3)CC2)n1	7.4	19.8	8.4	-3.8	-3.5	-3.4	/	/	/
COc1cc2c(cc1NC(=O)CSc1nc3ccc(C)cc3[nH]1)oc1ccccc12	7.6	9.8	52.1*	-3.9	-14.9	4.9	98.7*	-0.06	/
OC(COc1ccc2cc(Br)ccc2c1)Cn1ccnc1 (stereo not drawn)	/	/	52.8*	/	/	/	27.5	-0.386	/
O=C(Nc1ccc(NC(=O)c2cc3ccccc3o2)cc1)c1ccco1	/	/	70.3*	/	/	/	64.6*	-0.0811	10.8
Cc1ccc(NC(=O)Cn2cc(C(=O)C3CC3)c3ccccc32)cc1	/	/	46.3	/	/	/	/	/	/
